HUVEC prolif 384 = human endothelial cell proliferation inhibition; HUVEC proliferation, CellTiter-Glo luminescence, 72 h; stronger effect = lower value; viability, % at 10 µM (by protocol); 86,000 tested, 1.1% active;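 active means viability at or below 30%; inactive means viability above 30%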;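 further: 100% = median luminescence of DMSO-only cell control wells on each plate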
H69AR growth 86K = growth inhibitors of human H69AR lung tumor cells; H69AR lung tumor viability, ATP luminescence, 72 h; stronger effect = lower value; viability, % at 10 µM; 85,000 tested, 6% active; AID 598;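 active means viability at or below 40%; inactive means viability above 40%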;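 further: multidrug resistant small cell line overexpressing MRP-1 efflux transporter; 100% = mean luminescence of untreated control wells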
PTK2B oligo ant = Pyk2 (human) oligomerization antagonism. Q293 cells, Pyk2 FERM NanoBiT luminescence; stronger effect = lower value. 99,000 tested, 0.83% active. Q14289. AID 1347419. z-score (the deposit names both 25 µM and 10 µM);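 active means Z-score of -3 or lower, scaled per plate to the spread of control and sample wells; inactive means z-score above -3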;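 further: negative z-score means lost luminescence so less FERM oligomerization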
Target sequence (Q14289 whole entry, looked up): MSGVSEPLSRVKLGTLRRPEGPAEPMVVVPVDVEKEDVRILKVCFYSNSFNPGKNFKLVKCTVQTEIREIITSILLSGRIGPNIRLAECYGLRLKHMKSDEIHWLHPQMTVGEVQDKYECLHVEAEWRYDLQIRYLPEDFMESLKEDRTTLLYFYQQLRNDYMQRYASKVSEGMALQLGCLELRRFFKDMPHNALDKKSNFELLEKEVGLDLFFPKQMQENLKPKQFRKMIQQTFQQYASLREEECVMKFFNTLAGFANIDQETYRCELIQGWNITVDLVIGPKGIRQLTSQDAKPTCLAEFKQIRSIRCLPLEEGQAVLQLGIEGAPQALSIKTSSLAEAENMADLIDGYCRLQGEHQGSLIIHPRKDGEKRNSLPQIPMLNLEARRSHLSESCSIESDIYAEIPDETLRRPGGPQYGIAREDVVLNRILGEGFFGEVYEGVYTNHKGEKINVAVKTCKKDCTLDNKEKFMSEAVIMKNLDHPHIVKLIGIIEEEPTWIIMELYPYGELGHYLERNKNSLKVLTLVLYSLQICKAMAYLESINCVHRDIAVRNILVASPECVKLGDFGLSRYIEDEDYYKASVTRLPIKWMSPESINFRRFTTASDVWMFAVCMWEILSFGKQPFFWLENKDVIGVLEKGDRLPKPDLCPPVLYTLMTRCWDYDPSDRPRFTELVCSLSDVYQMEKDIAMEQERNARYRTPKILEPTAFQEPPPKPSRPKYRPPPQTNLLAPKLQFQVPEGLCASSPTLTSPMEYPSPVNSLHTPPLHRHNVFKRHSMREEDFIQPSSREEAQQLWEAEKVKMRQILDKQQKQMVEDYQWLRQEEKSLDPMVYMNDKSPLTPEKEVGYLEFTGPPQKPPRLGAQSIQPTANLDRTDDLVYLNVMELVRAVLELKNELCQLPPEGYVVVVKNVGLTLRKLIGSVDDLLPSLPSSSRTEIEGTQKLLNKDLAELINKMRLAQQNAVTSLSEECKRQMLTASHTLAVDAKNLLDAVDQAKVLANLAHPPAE
Fibroblast inh = blocks proliferation of human lung fibroblasts | LL 47 human lung fibroblast viability, ATP luminescence; stronger effect = lower value | viability, % at 10 µM | 85,000 tested, 1.1% active | AID 719;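 active means viability at or below 50% in the single dose screen; inactive means viability above 50%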;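 further: compound exposure lasted 72 h before the ATP readout; 100% = median luminescence of untreated cell-only wells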
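Material: human lung fibroblast line LL 47, low passage; Evaluation: viability percentage against median untreated-cell control; Buffer or medium: 15% FBS in IMEM; Incubation: 72 h compound exposure at 37 °C after overnight plating; Dosing: 0.1% DMSO in all compound wells; Measured by: CellTiter-Glo luminescence.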
Jurkat viability = reduces viability or proliferation of Jurkat cells | Jurkat E6.1 viability, ATP luminescence, 48 h | inhibition, % at 4 µM | 56,000 tested, 1.2% active | AID 463;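 active means inhibition above the mean inhibition of all tested compounds plus 3 SD, cut at about 28% in these data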
F-actin modifier = alters cytoskeleton assembly in HUVEC cells | inhibition, % at 2 µM | 91,000 tested, 0.18% active | HUVEC TNFa F-actin phalloidin imaging, high content | AID 836;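 active means inhibition above the batch mean plus 3 SD and confirmed as a hit by visual image inspection, cut at about 30% in these data, passing the limit was not always enough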
Numbers without * were called inactive; nt = not tested or not shown. Compounds with a hit are over-represented: about 6% of the library has one in this group of screens.

SMILES | HUVEC prolif 384 | H69AR growth 86K | PTK2B oligo ant | Fibroblast inh | Jurkat viability | F-actin modifier
Cc1ccc(-c2cc(C(=O)N/N=C/c3c(C)nn(-c4ccccc4)c3C)[nH]n2)cc1 | nt | nt | -3* | nt | nt | 0
Cc1ccccc1CN(c1ccc(C(=O)Nc2ccccc2C(=O)N2CCCC2)cc1)S(C)(=O)=O | 97 | 92 | -0.55 | 90 | nt | -7
CCN(CC)C(=O)CSc1nc(N)c(C#N)c(-c2cccs2)c1C#N | 88 | 72 | -1.7 | 98 | nt | -11
CCN1CCCC1CNC(=O)c1cc(NC(C)=O)c(N(C)C)cc1OC (centres undefined) | 112 | 103 | 0.14 | 102 | -2 | 1
CCOC(=O)c1oc2ccc(CNC3CCCCC3)c(Cl)c2c1C | 29* | 18* | 0.4 | 95 | nt | 3
CC(=O)c1cc(F)c(N2CCN(C(=O)COc3ccccc3F)CC2)cc1C | 107 | 82 | -0.17 | 102 | nt | 8
CC(/C=C/c1ccco1)=N\NC(=O)c1cccnc1 | 100 | 84 | 0.29 | 104 | nt | -10
Sc1oc(-c2ccccc2)cc1C=Nc1ccccc1 | 69 | 26* | 0.56 | 103 | nt | 0
COc1ccc(-c2noc(-c3ccc(Br)o3)n2)cc1OC | 29* | 81 | 0.64 | 88 | -7 | 4
Cc1ccc(CNC(=O)CC2C(=O)Nc3c2c(=O)n(C)c(=O)n3Cc2ccccc2)cc1 (centres undefined) | 81 | 83 | -0.79 | 93 | nt | 9
COc1cc(C2c3c(-c4cc(Cl)c(C)cc4O)n[nH]c3C(=O)N2Cc2cccnc2)ccc1O (centres undefined) | 99 | 86 | -4.8* | 92 | 0 | 19
Cc1cccc(NC(=S)NC2CC3CCCC(C2)N3Cc2cccs2)c1 (centres undefined) | nt | nt | -0.46 | nt | nt | -17
Cc1ccc(-c2nnn(CC(=O)N(Cc3cccs3)C(C(=O)NC3CCCC3)c3ccco3)n2)o1 (centres undefined) | 85 | 90 | 0.05 | 90 | 1 | nt
Cc1ccccc1C(=O)NCc1nnc(SCC(=O)N2c3ccccc3Sc3ccccc32)n1C | 86 | 101 | 0.29 | 96 | nt | 10
O=C1CC(C(=O)Nc2cccc3ccccc23)C2(CCCC2)O1 (centres undefined) | 87 | 76 | 0.93 | 94 | nt | -5
CCc1[nH]nc2c1C(c1ccsc1)C(C#N)=C(N)O2 (centres undefined) | 82 | 61 | -0.56 | 98 | nt | 14
CC(NC(=O)C(=O)NN=C1CCCCCCCCCCC1)c1ccccc1 (centres undefined) | nt | nt | 0.35 | nt | nt | 1
CSc1cccc(NC(=O)C2CCCN(S(=O)(=O)c3ccc(F)cc3)C2)c1 (centres undefined) | 78 | 21* | -0.51 | 100 | -5 | 4
COc1cccc(C(c2nnnn2Cc2ccccc2)N2CCN(C3CCCC3)CC2)c1OC (centres undefined) | 87 | 20* | -1.2 | 102 | -1 | -11
COc1ccc(CCNc2c(C)c(C)nc3ncnn23)cc1 | nt | nt | 0.34 | nt | 92* | 45
CN1CC(c2ccccc2Cl)C2(COc3ccccc3C2=O)C12C(=O)Nc1ccccc12 (centres undefined) | nt | nt | -2.9 | nt | nt | 0
Cc1cccc(C)c1NC1=NC(=S)N(c2ccccc2)C12CCOC(C)(C)C2 (centres undefined) | 90 | 34* | 0.25 | 87 | nt | 16
C=CCn1c(CNC(=O)c2ccco2)nnc1SCC(=O)N1c2ccccc2Sc2ccccc21 | 97 | 34* | -1.6 | 95 | nt | 11
CCOc1ccc2nc(NC(=O)CSc3nnnn3C3CCCCC3)sc2c1 | 79 | 1.7* | -0.71 | 91 | -3 | -14
C=CCNc1nc(NCc2ccccc2)c(C#N)c2c1CN(C)CC2 | 11* | 29* | 0.69 | 58 | nt | -20
SMILES | HUVEC prolif 384 | H69AR growth 86K | PTK2B oligo ant | Fibroblast inh | Jurkat viability | F-actin modifier
O=S(=O)(CCOc1ccccc1)c1nc2ccccc2[nH]1 | 78 | 0.3* | 0.47 | 85 | 6 | -4
CC1=NN(Cc2ccccc2)C(=O)C1C(c1ccccc1)C(C#N)C#N (centres undefined) | nt | nt | -3.6* | nt | nt | 21
Cc1cc2nc(C)n(CCCNC(=O)Nc3cccc4ccccc34)c2cc1C | 89 | 100 | 0.31 | 90 | nt | -12
COc1cccc(C(=O)NCC2CCN(c3ccc(S(=O)(=O)N4CCOCC4)cc3)CC2)c1 | 86 | 30* | 1.4 | 92 | 11 | 4
NC1=NC2(CCCCC2)n2c(nc3ccccc32)N1 | 88 | 92 | -0.33 | 87 | -2 | 5
CCOC(=O)c1ccc2nc(NC(=O)C(C)C)sc2c1 | 110 | 34* | nt | 92 | -3 | nt
CO/N=C(/CS(=O)(=O)c1ccc(C)cc1)c1ccc(OC)cc1 | 94 | 36* | -1.1 | 99 | nt | -28
O=C1c2sc3nc4ccccc4n3c2C(=O)N1c1ccccc1Cl | 72 | 2.9* | 0.86 | 71 | -3 | 16
O=C1CN(C(=O)c2cnccn2)c2ccccc2N1 | 92 | 107 | -0.45 | nt | -6 | 5
CCOC(=O)c1ccc(NC(=O)c2nn(CC)cc2Br)cc1 | 98 | 97 | -1 | 99 | 2 | 12
COc1ccc(C2CC(=O)c3c(ccc4ccccc34)N2)cc1OC (centres undefined) | nt | nt | 0.16 | nt | nt | 16
Cc1cc(C)cc(NC(=O)c2cccn2-c2ncc(C(F)(F)F)cc2Cl)c1 | nt | nt | -0.97 | nt | nt | 29
CCCCN(CC)S(=O)(=O)c1ccc(C(=O)Nc2nnc(-c3cccs3)o2)cc1 | 5.0* | 35* | nt | 62 | 101* | 18
c1ccc(CC2CCN(C3=Nc4cccc5cccc3c45)CC2)cc1 | 7.2* | 26* | -0.24 | 77 | nt | -18
CCN(C)c1ccc(/C=N\n2nnnc2N)cc1 | nt | nt | 0.75 | nt | 82* | -18
Clc1ccc(Sc2cc(Cl)c(-c3ccccc3)nn2)cc1 | nt | nt | -3.4* | nt | nt | 10
Cc1nc(NC(=O)CSc2nc3cccnc3n2C2CCCCC2)sc1C | 52 | 29* | 0.6 | 14* | -1 | -17
COc1ccc(/C=C2\CCc3ccccc3C2=O)cc1Cn1nc(C)cc1C | 87 | 15* | -1.5 | 80 | nt | 14
NC(=O)/C(=N\OC(=O)c1ccco1)c1nc(-c2ccc(Br)cc2)cs1 | 53 | 62 | -0.77 | 97 | nt | -44
C/C(=C\C(=O)c1ccncc1)Nc1ccccc1O | 108 | 23* | -0.27 | 94 | 19 | 13
CCCCCC/C(=N/O)c1ccccn1 | 28* | 25* | -1.1 | 61 | -4 | 0
Cc1c(/C=N\NC(=O)C2COc3ccc(C(C)(C)C)cc3O2)c2ccccc2n1C (centres undefined) | nt | nt | 0.03 | nt | nt | nt
Cc1cc2cc(CN(Cc3ccco3)C(=O)C3CCCCC3)c(=O)[nH]c2cc1C | 88 | 16* | 0.16 | 78 | -3 | 19
O=[N+]([O-])c1ccc(Sc2n[nH]c(-c3ccc(Cl)cc3Cl)n2)nc1 | 49 | 86 | 0.16 | 92 | nt | -13
O=C(O)c1ccc(CN2C(=O)c3ccccc3S2(=O)=O)cc1 | 95 | 97 | 0.45 | 100 | 3 | 18
O=c1c2ccccc2nc(SCc2cn3ccsc3n2)n1-c1ccc(F)cc1 | 107 | 41 | -3.3* | nt | 3 | -8
NC(=O)c1ccccc1N/C=C/C(=O)c1ccc(Cl)cc1 | 73 | 74 | -0.39 | 79 | nt | -16

High-throughput results deposited in PubChem BioAssay by several laboratories.
